Assay outcomes (PubChem BioAssay)
In the library only some 3.1% were active in any assay of this set; here they are far more common.
Beta apoptosis: blocks beta cell apoptosis; INS-1E cytokine-induced death, ATP luminescence, 48 h; percent of positive-control rescue, neutral wells zero; protection from apoptosis, % (concentration not given with the values); 300,000 tested, 0.8% active;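 active = Every replicate reaches about 75%, or at least half do and their mean reaches it too, limit read from the data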;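 also: 0% = cytokine-treated negative control wells and 100% = positive control rescue; higher means more ATP so stronger rescue from cytokine killing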
Calb FLC: affects C. albicans growth with fluconazole; AID 1979; C. albicans CaCi-2 (fluconazole-resistant clinical isolate) + fluconazole, Alamar Blue growth, 48 h; growth inhibition, % (concentration not given with the values); 300,000 tested, 0.57% active;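 active = growth inhibition above about 58% in most replicates, limit read from the data, passing the limit was not always enough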;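 also: all wells also contain fluconazole at 8 µg/ml as a sub-toxic cotreatment; 0% = median of DMSO wells and 100% = median of geldanamycin control wells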
T cruzi repl: blocks replication of Trypanosoma cruzi; T. cruzi beta-gal in NIH3T3, luminescence, 90 h; inhibition, % (concentration not given with the values); 300,000 tested, 1.4% active; AID 1885;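 active = mean inhibition across valid replicates above about 55%, limit read from the data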;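 also: signal also drops with host cell toxicity which is not excluded here; 0% = plate median of DMSO wells and 100% = zero luminescence signal; higher percent means less beta-gal luminescence so fewer parasites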
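Material: NIH/3T3 host cells with β-galactosidase reporter T. cruzi; Input: 5,000 host fibroblasts per well; Medium: DMEM, 2% fetal bovine serum; Compound: 50 nL DMSO compound solution per well; Schedule: 3 h host attachment, then at least 90 h co-culture; Detection: luminescent β-galactosidase signal after 60 min lysis.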
PolyA inhibitor: blocks polyadenylation in yeast reporter cells; S. cerevisiae SKY197-pL101 polyadenylation reporter, beta-gal luminescence; efflux-impaired pdr1/pdr3 knockout yeast; score 100 = 6 SD above DMSO; activity score, % at 12 µM; 300,000 tested, 0.02% active; AID 1875;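 active = lowest replicate activity score at least 50, where 100 means six control SD above control mean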;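 also: yeast exposed to compound for 9 h at 30 °C; higher score means more reporter readthrough which indicates perturbed polyadenylation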
HIF activator: HIF pathway transcriptional activation. U2OS HRE-luciferase reporter, luminescence; normalized: DMSO 0%, desferrioxamine 100%. activation, % at 7.5 µM (by protocol). 300,000 tested, 0.32% active;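 active = mean activation of at least 10% of the iron chelator positive control signal, with at least half of replicates also reaching 10%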
CSC inhib: cancer stem cell inhibition | 300,000 tested, 1.1% active | inhibition, % at 7.5 µM | AID 2717 | cancer stem cell-like cells viability, luminescence; in the data active = inhibition above about 75%; tested in HMLE shEcad cells
The depositor's hits bear a star; ? = inconclusive; . = not tested or not shown.

SMILES	Beta apoptosis	Calb FLC	T cruzi repl	PolyA inhibitor	HIF activator	CSC inhib
COc1cc2c(cc1OC)C(C)N(C(=O)c1ccc(Br)o1)CC2 (stereo unspecified)	3	7	-10	-2	0	9
COc1ccccc1CN1C[C@@H]2C[C@@H](c3ccc(C)c(C)c3)N3CCC[C@@]23C1=O	0	-19	68*	-3	0	0
COC(=O)c1sc2nc(N3CCCCC3)c3c(c2c1N)CCCC3	6	7	16	-15	0	85*
CCn1c(O)c(C2=c3ccccc3=NC2=O)c2cc(Br)ccc21	-11	0	61*	-66	0	23
CCOC(=O)c1c(S(=O)(=O)NCc2ccc(C)o2)c(C)n(C)c1C	-4	-27	-8	-8	70*	-4
Cc1cc(Br)ccc1NC(=O)CNC(=O)Cn1ncc(Cl)c(Cl)c1=O	-59	-8	-5	12	-6	83*
c1ccc(C[n+]2c(-c3ccccc3)csc2Nc2ccccc2)cc1	11	-4	19	-8	3	83*
O=S(=O)(NCC(c1cccnc1)N1CCN(Cc2ccccc2)CC1)c1ccccc1 (stereo unspecified)	-1	-6	62*	13	0	-11
CCOC(=O)/C=c1\s/c(=C\c2sccc2C)c(=O)n1CC(=O)NCc1ccc(C)cc1	12	-15	8	7	-5	14
O=C(NC(Nc1nc2ccc([N+](=O)[O-])cc2s1)(C(F)(F)F)C(F)(F)F)c1cccnc1	119*	34	56*	3	1	70
Cc1c(NC(=S)Nc2ccc(Cl)cc2)c(=O)n(-c2ccccc2)n1C	2	-12	-17	-13	0	14
COc1ccc(C2/C=C\CN(C(=O)c3ccc(C)cc3)[C@H](Cc3ccccc3)C(=O)N2Cc2ccc(F)cc2)cc1 (stereo partly specified)	78*	11	50	-5	0	29
CCCS(=O)(=O)c1c(S(=O)(=O)CCC)c2c(C)cccn2c1C(N)=O	-9	22	-13	-4	0	-13
CSCCC(NC(=O)C12CC3CC(CC(C3)C1)C2)C(=O)OCC(=O)c1ccc(C)cc1 (stereo unspecified)	-2	2	-20	6	0	-1
COCCN(C(=O)c1csnn1)C(C(=O)NC1CCCCC1)c1ccccc1F (stereo unspecified)	-2	-3	16	2	-34	5
CN(CC(=O)N1CCCC1)S(=O)(=O)c1ccc2ccccc2c1	7	-19	-10	-5	0	-2
Cc1ccc2c(C)ccc(O)c2n1	?	-11	-23	-6	0	14
O=C(Nc1ccc2c(c1)OCCO2)C(=O)c1c[nH]c2ccccc12	19	-12	-1	-20	0	107*
Oc1ccc(CN2CCC(Cc3ccccc3)CC2)c2cccnc12	.	112*	50	-30	18*	.
O=C(Nc1nc2ccc(S(=O)(=O)N3CCCC3)cc2s1)c1cccs1	-5	3	6	-12	0	1
Cc1cc(=O)[nH]c(SCC(=O)O)c1C#N	2	9	11	20	0	-12
CCOC(=O)N1CCN(C(=O)CSCC(=O)Nc2nc(-c3ccc(-c4ccccc4)cc3)cs2)CC1	89*	6	21	-6	4	33
COc1cc(CNCCCN2CCOCC2)ccc1OCC(=O)NC(C)(C)C	-2	-10	16	9	0	-5
COC(=O)c1ccccc1-c1ccc(/C=N/NC(=O)c2cc3ccccc3o2)o1	-5	13	16	14	0	.
CCn1c(-c2ccc(N)cc2)nc2ccccc21	-5	-6	-24	0	.	-9
SMILES	Beta apoptosis	Calb FLC	T cruzi repl	PolyA inhibitor	HIF activator	CSC inhib
COc1cccc(N2CC(NS(=O)(=O)c3cccnc3)CC2=O)c1 (stereo unspecified)	5	-2	-2	-2	0	6
CCCCCn1c(=O)[nH]c2cc(C(=O)NC3CCN(Cc4ccccc4)CC3)ccc2c1=O	7	0	35	10	-1	1
COC(=O)Cc1cccc2c(=O)c3ccccc3oc12	-5	-4	-5	-12	0	7
COc1ccc(Cc2noc(CN3CCCN(C4Cc5ccccc5C4)CC3)n2)cc1OC	3	-37	60*	6	0	17
CC(=O)Nc1ccc(S(=O)(=O)NC2=C(N3CCN(C)CC3)C(=O)c3ccccc3C2=O)cc1	99*	.	14	0	-1	7
Cc1ccc(-n2c(SCC(=O)N3CCCc4ccccc43)nnc2-c2cccnc2)c(C)c1	-1	3	9	8	-1	-1
COc1ccc(C(=O)N2CCC(n3nccc3NC(=O)C3CC3)CC2)cc1F	-3	8	-14	-4	-1	15
CCN(CC)CCOc1ccc(/C(=C(\Cl)c2ccccc2)c2ccccc2)cc1	44	-30	50	-5	0	103*
COc1cc(/C=N/NC(=O)c2ccccc2O)ccc1OCC(=O)Nc1ccccc1	5	7	-5	18	2	-6
CCN(c1cccc(C)c1)S(=O)(=O)c1ccc(-n2cccn2)cc1	-4	13	10	-6	0	-9
CCOc1ccc(NC(=S)NC23CC4CC(CC(C4)C2)C3)cc1	-5	-7	16	-24	-15	-2
CCCCCCc1ccc(N2C[C@H](Cc3ccccc3)[C@@H](CC(=O)NCc3ccc(OC)cc3)C2=O)cc1	100*	-10	-8	0	1	64
Cc1c(C(=O)N2CCN(Cc3ccc4c(c3)OCO4)CC2)sc2ncnc(N3CCN(c4ccccc4)CC3)c12	3	-3	33	-3	0	19
O=[N+]([O-])c1ccc(Sc2cccc3cccnc23)c2cccnc12	56	27	86*	-35	-2	3
O=C1N/C(=C/c2ccc(N3CCOCC3)o2)C(=O)N1c1ccccc1	6	.	.	.	.	80*
S=C(Sc1ccc(Cl)cc1)Sc1ccc(Cl)cc1	-3	-26	63*	-4	1	77*
CCCCCCc1ccc(N2C[C@H](Cc3ccccc3)[C@@H](CC(=O)Nc3ccccc3)C2=O)cc1	104*	-8	13	5	0	36
O=C(COC(=O)COc1cccc(C(F)(F)F)c1)NC(=O)NC1CCCCC1	-9	2	-14	-19	0	-7
Cc1ccccc1NC(=O)c1ccc(Nc2c([N+](=O)[O-])cc([N+](=O)[O-])c3ccccc23)cc1	31	26	63*	-49	-1	34
